# Entries after “also recorded” stand apart in the source; their conditions may differ.
# Assay: Safety and tolerability
# Type: in vivo, human
# How it was run: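 Open-label multicentre phase I/IIa trial in adults with advanced or metastatic solid tumours. Part 1 used 3+3 oral capsule escalation at 50–800 mg/day to define DLT and MTD. Part 2 gave tablets. Treatment continued until progression, intolerable AE or study end, with dose decisions by a safety monitoring board. AEs of special interest were monitored. The safety population was all dosed patients, summarised by dose level.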
compound,measurement,setting,value
Cn1cc(-c2ccc3c(c2)ncn3-c2cc(NS(=O)(=O)C3CC3)cc(-c3ccc(F)cc3F)c2)cn1 [ODM-203],Decreased appetite,capsule 600 mg (n=30),9 (30.0) n (%)
same,Diarrhoea,capsule 600 mg (n=30),17 (56.7) n (%)
same,Dry mouth,capsule 600 mg (n=30),14 (46.7) n (%)
same,Dry skin,capsule 600 mg (n=30),1 (3.3) n (%)
same,Dysgeusia,capsule 600 mg (n=30),5 (16.7) n (%)
same,Epistaxis,capsule 600 mg (n=30),8 (26.7) n (%)
same,Fatigue,capsule 600 mg (n=30),10 (33.3) n (%)
same,Hyperbilirubinaemia,capsule 600 mg (n=30),10 (33.3) n (%)
same,Hyperphosphataemia,capsule 600 mg (n=30),6 (20.0) n (%)
same,Hypertension,capsule 600 mg (n=30),5 (16.7) n (%)
same,Jaundice,capsule 600 mg (n=30),10 (33.3) n (%)
same,Mucosal inflammation,capsule 600 mg (n=30),1 (3.3) n (%)
same,Myalgia,capsule 600 mg (n=30),4 (13.3) n (%)
same,Nasal dryness,capsule 600 mg (n=30),5 (16.7) n (%)
same,Nausea,capsule 600 mg (n=30),4 (13.3) n (%)
same,Onycholysis,capsule 600 mg (n=30),6 (20.0) n (%)
same,Palmar-plantar eryrthodysaestesia,capsule 600 mg (n=30),11 (36.7) n (%)
same,Related AE,capsule 600 mg (n=30),30 (100) n (%)
same,Related SAEs,capsule 600 mg (n=30),8 (26.7) n (%)
same,Stomatitis,capsule 600 mg (n=30),11 (36.7) n (%)
same,Vomiting,capsule 600 mg (n=30),2 (6.7) n (%)
same,Weight decreased,capsule 600 mg (n=30),10 (33.3) n (%)
same,patients with a DLT (punctate keratitis),capsule 800 mg,1 patient
same,AE leading to death,capsule 800 mg (n=7),0 n (%)
same,AE leading to discontinuation,capsule 800 mg (n=7),3 (42.9) n (%)
same,AE leading to dose reduction,capsule 800 mg (n=7),0 n (%)
same,AE leading to treatment interruption,capsule 800 mg (n=7),5 (71.4) n (%)
same,Alopecia,capsule 800 mg (n=7),5 (71.4) n (%)
same,Any AE,capsule 800 mg (n=7),7 (100) n (%)
same,Arthralgia,capsule 800 mg (n=7),4 (57.1) n (%)
same,Asthenia,capsule 800 mg (n=7),2 (28.6) n (%)
same,Blood bilirubin increased,capsule 800 mg (n=7),3 (42.9) n (%)
same,Conjugated bilirubin increased,capsule 800 mg (n=7),0 n (%)
same,Decreased appetite,capsule 800 mg (n=7),1 (14.3) n (%)
same,Diarrhoea,capsule 800 mg (n=7),4 (57.1) n (%)
same,Dry skin,capsule 800 mg (n=7),1 (14.3) n (%)
same,Dysgeusia,capsule 800 mg (n=7),1 (14.3) n (%)
same,Epistaxis,capsule 800 mg (n=7),3 (42.9) n (%)
same,Fatigue,capsule 800 mg (n=7),2 (28.6) n (%)
same,Hyperbilirubinaemia,capsule 800 mg (n=7),4 (57.1) n (%)
same,Hyperphosphataemia,capsule 800 mg (n=7),3 (42.9) n (%)
same,Hypertension,capsule 800 mg (n=7),0 n (%)
same,Jaundice,capsule 800 mg (n=7),2 (28.6) n (%)
same,Mucosal inflammation,capsule 800 mg (n=7),0 n (%)
same,Myalgia,capsule 800 mg (n=7),2 (28.6) n (%)
same,Nasal dryness,capsule 800 mg (n=7),0 n (%)
same,Nausea,capsule 800 mg (n=7),0 n (%)
same,Onycholysis,capsule 800 mg (n=7),2 (28.6) n (%)
same,Palmar-plantar eryrthodysaestesia,capsule 800 mg (n=7),1 (14.3) n (%)
same,Related AE,capsule 800 mg (n=7),7 (100) n (%)
same,Related SAEs,capsule 800 mg (n=7),1 (14.3) n (%)
same,Stomatitis,capsule 800 mg (n=7),4 (57.1) n (%)
same,Vomiting,capsule 800 mg (n=7),0 n (%)
same,Weight decreased,capsule 800 mg (n=7),1 (14.3) n (%)
same,maximum tolerated dose (MTD),"capsule, up to 800 mg once daily",not established; also recorded: not reached
same,arthralgia grade 3 events,in vivo,two
same,hypertension considered related to study treatment,in vivo,14 patients
same,hypertension events of grade 3 or higher,in vivo,three
same,myalgia grade 3,in vivo,two
same,increased alanine transaminase levels,of 30 patients treated with 400 mg/day,three
same,Hypertension,patients,19%
same,Myalgia,patients,16.7%
same,back pain,patients,11.9%
same,grade 3 hypertension,patients,3.6%
same,ocular events,patients,19.0%
same,AEs leading to dose reductions,"patients, N=84",10.7%
same,AEs leading to treatment interruption,"patients, N=84",72.6%
same,bilirubin increase-related events,"patients, N=84",75%
same,diarrhoea (AE related to treatment),"patients, N=84",50%
same,dry mouth (AE related to treatment),"patients, N=84",34.5%
same,events resulting in treatment discontinuation,"patients, N=84",35.7%
same,palmar-plantar eryrthrodysesthesia (AE related to treatment),"patients, N=84",35.7%
same,stomatitis (AE related to treatment),"patients, N=84",40.5%
same,AEs considered related to the treatment,"share of AEs, all doses",70.4%
same,AEs grade 1 or 2 in severity,"share of AEs, all doses",89.2%
same,AE leading to death,tablet 200 mg (n=3),0 n (%)
same,AE leading to discontinuation,tablet 200 mg (n=3),0 n (%)
same,AE leading to dose reduction,tablet 200 mg (n=3),0 n (%)
same,AE leading to treatment interruption,tablet 200 mg (n=3),0 n (%)
same,Alopecia,tablet 200 mg (n=3),1 (33.3) n (%)
same,Any AE,tablet 200 mg (n=3),3 (100) n (%)
same,Arthralgia,tablet 200 mg (n=3),1 (33.3) n (%)
same,Asthenia,tablet 200 mg (n=3),0 n (%)
same,Blood bilirubin increased,tablet 200 mg (n=3),2 (66.7) n (%)
same,Conjugated bilirubin increased,tablet 200 mg (n=3),0 n (%)
same,Decreased appetite,tablet 200 mg (n=3),1 (33.3) n (%)
same,Diarrhoea,tablet 200 mg (n=3),0 n (%)
same,Dry mouth,tablet 200 mg (n=3),1 (33.3) n (%)
same,Dry skin,tablet 200 mg (n=3),0 n (%)
same,Dysgeusia,tablet 200 mg (n=3),1 (33.3) n (%)
same,Epistaxis,tablet 200 mg (n=3),0 n (%)
same,Fatigue,tablet 200 mg (n=3),1 (33.3) n (%)
same,Hyperbilirubinaemia,tablet 200 mg (n=3),0 n (%)
same,Hyperphosphataemia,tablet 200 mg (n=3),0 n (%)
same,Hypertension,tablet 200 mg (n=3),1 (33.3) n (%)
same,Jaundice,tablet 200 mg (n=3),0 n (%)
same,Mucosal inflammation,tablet 200 mg (n=3),0 n (%)
same,Myalgia,tablet 200 mg (n=3),1 (33.3) n (%)
same,Nasal dryness,tablet 200 mg (n=3),0 n (%)
same,Nausea,tablet 200 mg (n=3),0 n (%)
same,Onycholysis,tablet 200 mg (n=3),0 n (%)
same,Palmar-plantar eryrthodysaestesia,tablet 200 mg (n=3),0 n (%)
same,Related AE,tablet 200 mg (n=3),3 (100) n (%)
same,Related SAEs,tablet 200 mg (n=3),0 n (%)
same,Stomatitis,tablet 200 mg (n=3),1 (33.3) n (%)
same,Vomiting,tablet 200 mg (n=3),0 n (%)
same,Weight decreased,tablet 200 mg (n=3),0 n (%)
same,AE leading to death,tablet 300 mg (n=3),0 n (%)
same,AE leading to discontinuation,tablet 300 mg (n=3),0 n (%)
same,AE leading to dose reduction,tablet 300 mg (n=3),1 (33.3) n (%)
same,AE leading to treatment interruption,tablet 300 mg (n=3),1 (33.3) n (%)
same,Alopecia,tablet 300 mg (n=3),1 (33.3) n (%)
same,Any AE,tablet 300 mg (n=3),3 (100) n (%)
same,Arthralgia,tablet 300 mg (n=3),2 (66.7) n (%)
same,Asthenia,tablet 300 mg (n=3),3 (100) n (%)
same,Blood bilirubin increased,tablet 300 mg (n=3),0 n (%)
same,Conjugated bilirubin increased,tablet 300 mg (n=3),1 (33.3) n (%)
same,Decreased appetite,tablet 300 mg (n=3),2 (66.7) n (%)
same,Diarrhoea,tablet 300 mg (n=3),1 (33.3) n (%)
same,Dry mouth,tablet 300 mg (n=3),1 (33.3) n (%)
same,Dry skin,tablet 300 mg (n=3),1 (33.3) n (%)
same,Dysgeusia,tablet 300 mg (n=3),1 (33.3) n (%)
same,Epistaxis,tablet 300 mg (n=3),1 (33.3) n (%)
same,Fatigue,tablet 300 mg (n=3),0 n (%)
same,Hyperbilirubinaemia,tablet 300 mg (n=3),1 (33.3) n (%)
same,Hyperphosphataemia,tablet 300 mg (n=3),1 (33.3) n (%)
same,Hypertension,tablet 300 mg (n=3),0 n (%)
same,Jaundice,tablet 300 mg (n=3),1 (33.3) n (%)
same,Mucosal inflammation,tablet 300 mg (n=3),1 (33.3) n (%)
same,Myalgia,tablet 300 mg (n=3),0 n (%)
same,Nasal dryness,tablet 300 mg (n=3),1 (33.3) n (%)
same,Nausea,tablet 300 mg (n=3),0 n (%)
same,Onycholysis,tablet 300 mg (n=3),0 n (%)
same,Palmar-plantar eryrthodysaestesia,tablet 300 mg (n=3),1 (33.3) n (%)
same,Related AE,tablet 300 mg (n=3),3 (100) n (%)
same,Related SAEs,tablet 300 mg (n=3),1 (33.3) n (%)
same,Stomatitis,tablet 300 mg (n=3),0 n (%)
same,Vomiting,tablet 300 mg (n=3),1 (33.3) n (%)
same,Weight decreased,tablet 300 mg (n=3),2 (66.7) n (%)
same,AE leading to death,tablet 400 mg (n=30),5 (16.7) n (%)
same,AE leading to discontinuation,tablet 400 mg (n=30),9 (30.0) n (%)
same,AE leading to dose reduction,tablet 400 mg (n=30),6 (20.0) n (%)
same,AE leading to treatment interruption,tablet 400 mg (n=30),28 (93.3) n (%)
same,Alopecia,tablet 400 mg (n=30),10 (33.3) n (%)
same,Any AE,tablet 400 mg (n=30),30 (100) n (%)
same,Arthralgia,tablet 400 mg (n=30),9 (30.0) n (%)
same,Asthenia,tablet 400 mg (n=30),10 (33.3) n (%)
same,Blood bilirubin increased,tablet 400 mg (n=30),15 (50.0) n (%)
same,Conjugated bilirubin increased,tablet 400 mg (n=30),7 (23.3) n (%)
same,Decreased appetite,tablet 400 mg (n=30),11 (36.7) n (%)
same,Diarrhoea,tablet 400 mg (n=30),19 (63.3) n (%)
same,Dry mouth,tablet 400 mg (n=30),12 (40.0) n (%)
same,Dry skin,tablet 400 mg (n=30),7 (23.3 n (%)
same,Dysgeusia,tablet 400 mg (n=30),10 (33.3) n (%)
same,Epistaxis,tablet 400 mg (n=30),14 (46.7) n (%)
same,Fatigue,tablet 400 mg (n=30),9 (30.0) n (%)
same,Hyperbilirubinaemia,tablet 400 mg (n=30),11 (36.7) n (%)
same,Hyperphosphataemia,tablet 400 mg (n=30),8 (26.7) n (%)
same,Hypertension,tablet 400 mg (n=30),8 (26.7) n (%)
same,Jaundice,tablet 400 mg (n=30),11 (36.7) n (%)
same,Mucosal inflammation,tablet 400 mg (n=30),7 (23.3) n (%)
same,Myalgia,tablet 400 mg (n=30),3 (10.0) n (%)
same,Nasal dryness,tablet 400 mg (n=30),6 (20.0) n (%)
same,Nausea,tablet 400 mg (n=30),7 (23.3) n (%)
same,Onycholysis,tablet 400 mg (n=30),3 (10.0) n (%)
same,Palmar-plantar eryrthodysaestesia,tablet 400 mg (n=30),15 (50.0) n (%)
same,Related AE,tablet 400 mg (n=30),29 (96.7) n (%)
same,Related SAEs,tablet 400 mg (n=30),4 (13.3) n (%)
same,Stomatitis,tablet 400 mg (n=30),17 (56.7) n (%)
same,Vomiting,tablet 400 mg (n=30),5 (16.7) n (%)
same,Weight decreased,tablet 400 mg (n=30),5 (16.7) n (%)
